Laboratory results as given in ChEMBL document CHEMBL4622983, “Structure-Activity Relationship Studies of α-Ketoamides as Inhibitors of the Phospholipase A and Acyltransferase Enzyme Family” (J Med Chem, 2020).
Calls of active or inactive are those of the source. The calls are words filed in the database; no cut-off is given here.

Key:
[1] = biological target: T1, Phospholipase A and acyltransferase 2 (Homo sapiens, UniProt Q9NWW9); experiment: Inhibition of full-length C-terminal FLAG-tagged human PLAAT2 expressed in HEK293T cell lysate preincubated for 30 mins followed by MB064 addition and measured after 20 mins by SDS-PAGE based ABPP analysis; format: cell-free, HEK-293T
T1 sequence (Q9NWW9 whole entry): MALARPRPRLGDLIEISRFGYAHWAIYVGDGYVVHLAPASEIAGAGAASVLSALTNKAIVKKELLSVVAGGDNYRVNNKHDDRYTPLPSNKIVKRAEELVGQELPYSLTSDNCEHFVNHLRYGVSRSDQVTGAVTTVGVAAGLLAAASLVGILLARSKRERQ
Summary of the method: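 Dose–response competitive ABPP on cytosol only, from HEK293T overexpressing FLAG-tagged PLAAT. Inhibitor 30 min rt, then MB064 20 min rt. PLAAT2 0.25 μg/μL with 250 nM probe; PLAAT3 0.5 μg/μL with 250 nM; PLAAT4 and PLAAT5 1 μg/μL with 500 nM. Fluorescence normalized to Coomassie. IC50 from curves, reported as pIC50 ± SEM, n = 3.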

[2] = biological target: Diacylglycerol lipase-beta (Mus musculus) (UniProt Q91WC9); experiment: Inhibition of mouse brain membrane DAGLbeta assessed as enzyme remaining activity at 10 uM preincubated for 30 mins followed by MB064 or FP-TAMRA addition and measured after 15 mins by SDS-PAGE based ABPP analysis relative to control; format: cell membranes
Summary of the method: (§1)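 Mouse brain membrane proteome (2 μg/μL) preincubated with 10 μM inhibitor for 30 min at rt. Then MB064 250 nM or FP-TAMRA 500 nM for 15 min at rt. Resolved on 10% SDS-PAGE, fluorescence normalized to Coomassie. Reported as % remaining activity ± SD, n = 3.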

[3] = biological target: Fatty-acid amide hydrolase 1 (Mus musculus) (UniProt O08914); experiment: Inhibition of mouse brain membrane FAAH assessed as enzyme remaining activity at 10 uM preincubated for 30 mins followed by MB064 or FP-TAMRA addition and measured after 15 mins by SDS-PAGE based ABPP analysis relative to control; format: cell membranes; summary of the method: as §1
[4] = biological target: T2, Phospholipase A and acyltransferase 2 (Homo sapiens) (UniProt Q9NWW9); experiment: Inhibition of full-length C-terminal FLAG-tagged human PLAAT2 expressed in human U2OS cells assessed as reduction in anandamide level at 10 uM incubated for 4 hrs by LC-MS/MS analysis relative to control; format: cell-based
T2 sequence (whole entry): T1 sequence (Q9NWW9 whole entry)
Summary of the method: (§2)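 U2OS cells transfected with PLAAT2, PLAAT5 or empty vector (PEI, 1:5 plasmid/PEI). At 24 h, switched to serum-free medium with 10 μM compound (0.1% DMSO) or DMSO for 4 h at 37 °C. Pellets extracted with MTBE against deuterated internal standards. NAEs, 2-AG and free fatty acids quantified by LC–MS/MS, normalized to live cell count. Four biological replicates; one-way ANOVA.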

[5] = biological target: T3, Phospholipase A and acyltransferase 5 (Homo sapiens) (UniProt Q96KN8); experiment: Inhibition of full-length C-terminal FLAG-tagged human PLAAT5 expressed in human U2OS cells assessed as reduction in anandamide level at 10 uM incubated for 4 hrs by LC-MS/MS analysis relative to control; format: cell-based; summary of the method: as §2
T3 sequence (whole entry): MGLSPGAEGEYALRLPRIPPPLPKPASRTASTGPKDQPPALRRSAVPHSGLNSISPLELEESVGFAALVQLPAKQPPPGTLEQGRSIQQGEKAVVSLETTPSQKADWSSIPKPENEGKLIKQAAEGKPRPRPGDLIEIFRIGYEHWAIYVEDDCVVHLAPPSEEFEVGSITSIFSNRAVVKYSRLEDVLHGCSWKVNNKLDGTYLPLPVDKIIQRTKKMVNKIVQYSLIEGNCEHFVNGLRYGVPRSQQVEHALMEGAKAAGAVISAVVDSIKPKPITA

[6] = biological target: T3, Phospholipase A and acyltransferase 5 (Homo sapiens); experiment: Inhibition of full-length C-terminal FLAG-tagged human PLAAT5 expressed in human U2OS cells assessed as reduction in absolute N-palmitoylethanolamine level at 10 uM incubated for 4 hrs by LC-MS/MS analysis; format: cell-based; summary of the method: as §2
[7] = biological target: T2, Phospholipase A and acyltransferase 2 (Homo sapiens); experiment: Inhibition of full-length C-terminal FLAG-tagged human PLAAT2 expressed in human U2OS cells assessed as reduction in absolute N-palmitoleoylethanolamine level at 10 uM incubated for 4 hrs by LC-MS/MS analysis; format: cell-based; summary of the method: as §2
[8] = biological target: T3, Phospholipase A and acyltransferase 5 (Homo sapiens); experiment: Inhibition of full-length C-terminal FLAG-tagged human PLAAT5 expressed in human U2OS cells assessed as reduction in absolute N-stearoylethanolamine level at 10 uM incubated for 4 hrs by LC-MS/MS analysis; format: cell-based; summary of the method: as §2
[9] = biological target: T2, Phospholipase A and acyltransferase 2 (Homo sapiens); experiment: Inhibition of full-length C-terminal FLAG-tagged human PLAAT2 expressed in human U2OS cells assessed as reduction in absolute N-oleoylethanolamine level at 10 uM incubated for 4 hrs by LC-MS/MS analysis; format: cell-based; summary of the method: as §2
[10] = biological target: T3, Phospholipase A and acyltransferase 5 (Homo sapiens); experiment: Inhibition of full-length C-terminal FLAG-tagged human PLAAT5 expressed in human U2OS cells assessed as reduction in absolute N-oleoylethanolamine level at 10 uM incubated for 4 hrs by LC-MS/MS analysis; format: cell-based; summary of the method: as §2
[11] = biological target: T3, Phospholipase A and acyltransferase 5 (Homo sapiens); experiment: Inhibition of full-length C-terminal FLAG-tagged human PLAAT5 expressed in human U2OS cells assessed as reduction in absolute N-linoleoylethanolamine level at 10 uM incubated for 4 hrs by LC-MS/MS analysis; format: cell-based; summary of the method: as §2
[12] = biological target: T2, Phospholipase A and acyltransferase 2 (Homo sapiens); experiment: Inhibition of full-length C-terminal FLAG-tagged human PLAAT2 expressed in human U2OS cells assessed as reduction in absolute N-eicosapentaenoylethanolamine level at 10 uM incubated for 4 hrs by LC-MS/MS analysis; format: cell-based; summary of the method: as §2
U2OS [13] = experiment: Downregulation of N-oleoylethanolamine level in human U2OS cells at 10 uM after 4 hrs by LC-MS/MS analysis; format: functional, cell-based; summary of the method: as §2
U2OS [14] = experiment: Downregulation of N-arachidonoylethanolamine level in human U2OS cells at 10 uM after 4 hrs by LC-MS/MS analysis; format: functional, cell-based; summary of the method: as §2
U2OS [15] = experiment: Downregulation of N-eicosapentaenoylethanolamine level in human U2OS cells at 10 uM after 4 hrs by LC-MS/MS analysis; format: functional, cell-based; summary of the method: as §2
[16] = biological target: T3, Phospholipase A and acyltransferase 5 (Homo sapiens); experiment: Inhibition of full-length C-terminal FLAG-tagged human PLAAT5 expressed in human U2OS cells assessed as reduction in arachidonic acid level at 10 uM incubated for 4 hrs by LC-MS/MS analysis; format: cell-based; summary of the method: as §2
U2OS [17] = experiment: Inhibition of serine hydrolase in human U2OS cytosolic fraction at 10 uM preincubated for 30 mins followed by FP-TAMRA addition and measured after 15 mins by SDS-PAGE based competitive ABPP analysis
Summary of the method: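 U2OS cytosol or membrane lysate at 2.5 μg/μL, pretreated with inhibitor or DMSO vehicle for 30 min at rt. Probe then added for 15 min at rt: MB064 at 2 μM or FP-TAMRA at 500 nM. Samples denatured in Laemmli buffer and resolved by SDS-PAGE. In-gel fluorescence scanned at Cy3/Cy5 settings and normalized to Coomassie staining.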

[18] = biological target: Cytosolic phospholipase A2 delta (Homo sapiens) (UniProt Q86XP0); experiment: Inhibition of human PLA2G4D expressed in HEK293T cell lysates at 10 uM preincubated for 30 mins followed by FP-TAMRA addition and measured after 20 mins by SDS-PAGE based competitive ABPP analysis; format: cell-free; settings: HEK-293T
Summary of the method: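 hPLA2G4B, C or D-overexpressing membrane lysate (1 μg/μL) preincubated with inhibitor for 30 min at rt. FP-TAMRA 500 nM added for 20 min at rt. In-gel fluorescence after SDS-PAGE, normalized to Coomassie.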

Sequence of Cytosolic phospholipase A2 delta (Homo sapiens) (Q86XP0 whole entry): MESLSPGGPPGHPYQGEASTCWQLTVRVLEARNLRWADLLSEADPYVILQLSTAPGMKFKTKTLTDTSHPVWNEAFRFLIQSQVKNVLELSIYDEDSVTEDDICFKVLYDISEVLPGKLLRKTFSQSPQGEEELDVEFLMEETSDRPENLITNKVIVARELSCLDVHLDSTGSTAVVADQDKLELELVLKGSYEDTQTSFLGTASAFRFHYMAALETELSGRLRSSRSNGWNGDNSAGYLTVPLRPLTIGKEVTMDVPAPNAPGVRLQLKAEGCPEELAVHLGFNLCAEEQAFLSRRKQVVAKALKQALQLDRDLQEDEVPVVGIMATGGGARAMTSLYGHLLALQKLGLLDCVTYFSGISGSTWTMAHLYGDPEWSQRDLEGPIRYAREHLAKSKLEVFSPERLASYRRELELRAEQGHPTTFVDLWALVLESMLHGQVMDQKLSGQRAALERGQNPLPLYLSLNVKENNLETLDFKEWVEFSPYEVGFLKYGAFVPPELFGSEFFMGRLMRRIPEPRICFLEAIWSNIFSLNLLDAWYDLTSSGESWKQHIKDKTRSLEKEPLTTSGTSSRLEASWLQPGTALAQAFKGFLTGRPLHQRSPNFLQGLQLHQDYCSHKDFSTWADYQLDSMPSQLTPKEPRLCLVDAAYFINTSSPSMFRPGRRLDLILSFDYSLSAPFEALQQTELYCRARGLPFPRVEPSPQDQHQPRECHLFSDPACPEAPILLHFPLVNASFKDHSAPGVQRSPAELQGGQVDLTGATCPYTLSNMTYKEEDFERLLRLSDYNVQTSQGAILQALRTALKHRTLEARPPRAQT
Sequence of Diacylglycerol lipase-beta (Mus musculus) (Q91WC9 whole entry): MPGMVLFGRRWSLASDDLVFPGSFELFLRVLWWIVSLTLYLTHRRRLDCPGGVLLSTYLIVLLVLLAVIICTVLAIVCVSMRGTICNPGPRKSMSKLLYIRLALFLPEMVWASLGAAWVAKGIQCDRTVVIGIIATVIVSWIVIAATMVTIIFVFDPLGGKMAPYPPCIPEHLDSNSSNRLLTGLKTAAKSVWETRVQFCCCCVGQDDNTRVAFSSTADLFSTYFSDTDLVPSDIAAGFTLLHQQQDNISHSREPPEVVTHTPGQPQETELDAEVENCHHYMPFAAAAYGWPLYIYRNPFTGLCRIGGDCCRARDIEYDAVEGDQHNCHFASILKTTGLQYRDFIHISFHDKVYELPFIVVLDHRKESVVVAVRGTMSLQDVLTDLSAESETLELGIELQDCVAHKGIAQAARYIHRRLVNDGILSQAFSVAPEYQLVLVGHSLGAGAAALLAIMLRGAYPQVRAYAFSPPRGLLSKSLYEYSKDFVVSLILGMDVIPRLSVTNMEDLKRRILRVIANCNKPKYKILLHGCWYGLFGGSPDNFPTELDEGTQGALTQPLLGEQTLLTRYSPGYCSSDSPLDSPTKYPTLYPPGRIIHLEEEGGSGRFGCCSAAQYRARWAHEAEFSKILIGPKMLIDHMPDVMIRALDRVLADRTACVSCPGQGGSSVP
Sequence of Fatty-acid amide hydrolase 1 (Mus musculus) (O08914 whole entry): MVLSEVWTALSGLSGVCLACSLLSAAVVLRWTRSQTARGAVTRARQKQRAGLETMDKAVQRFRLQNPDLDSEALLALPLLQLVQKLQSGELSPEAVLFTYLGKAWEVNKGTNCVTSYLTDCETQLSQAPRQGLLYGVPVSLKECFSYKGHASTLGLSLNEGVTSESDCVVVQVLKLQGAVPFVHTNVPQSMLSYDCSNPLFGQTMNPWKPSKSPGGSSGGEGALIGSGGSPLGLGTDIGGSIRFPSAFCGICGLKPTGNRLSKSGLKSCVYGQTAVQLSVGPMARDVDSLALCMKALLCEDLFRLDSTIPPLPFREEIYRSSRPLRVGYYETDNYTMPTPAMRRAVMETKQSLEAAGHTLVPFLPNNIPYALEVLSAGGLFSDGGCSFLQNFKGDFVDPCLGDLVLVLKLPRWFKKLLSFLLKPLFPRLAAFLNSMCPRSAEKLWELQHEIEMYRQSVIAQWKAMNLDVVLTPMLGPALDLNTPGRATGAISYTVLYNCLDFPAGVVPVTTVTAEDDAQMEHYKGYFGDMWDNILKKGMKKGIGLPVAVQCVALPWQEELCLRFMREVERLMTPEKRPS

IC50 [1]: 50.1 nM | Activity [2]: 83% | Activity [3]: 108% | fold change (FC) [4]: 2 | fold change (FC) [5]: 2 | inhibition [6]: Active | inhibition [7]: Active | inhibition [8]: Active | inhibition [9]: Active | inhibition [10]: Active | inhibition [11]: Active | inhibition [12]: Active | inhibition [16]: inactive | inhibition (U2OS [17]): inactive | inhibition [18]: inactive
SMILES: O=C(CCCc1ccccc1)C(=O)NCCc1ccc(Oc2ccccc2)cc1
inhibition (U2OS [13]): inactive | inhibition (U2OS [14]): inactive | inhibition (U2OS [15]): inactive
